Tests used:
[1] = biological target: T1, B1 bradykinin receptor (Homo sapiens, UniProt P46663); experiment: Antagonistic activity at human bradykinin B1 receptor expressed in CHO cells assessed as effect on DAK-mediated calcium mobilization; type: functional, cell-based
T1 sequence (P46663 whole entry): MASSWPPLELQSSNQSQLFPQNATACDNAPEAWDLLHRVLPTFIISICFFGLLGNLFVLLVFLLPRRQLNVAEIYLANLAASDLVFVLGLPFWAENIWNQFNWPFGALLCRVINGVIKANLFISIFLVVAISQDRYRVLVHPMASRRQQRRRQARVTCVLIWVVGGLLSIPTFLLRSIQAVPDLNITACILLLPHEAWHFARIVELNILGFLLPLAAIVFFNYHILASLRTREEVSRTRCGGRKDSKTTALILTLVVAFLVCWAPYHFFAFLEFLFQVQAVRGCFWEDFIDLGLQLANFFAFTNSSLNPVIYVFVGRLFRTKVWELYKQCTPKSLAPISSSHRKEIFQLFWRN
Summary of the method: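 B1 receptor cDNA transfected into CHO cells; antagonist potency given as IC50 ± SEM with the number of determinations (n).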

[2] = biological target: T1, B1 bradykinin receptor; experiment: Displacement of [3H]DAK from human bradykinin B1 receptor expressed in CHO-D cells; type: cell-based
[3] = biological target: T2, B2 bradykinin receptor (Homo sapiens, UniProt P30411); experiment: Displacement of [3H]bradykinin from human bradykinin B2 receptor expressed in CHO-K1 cells; type: cell-based
T2 sequence (P30411 whole entry): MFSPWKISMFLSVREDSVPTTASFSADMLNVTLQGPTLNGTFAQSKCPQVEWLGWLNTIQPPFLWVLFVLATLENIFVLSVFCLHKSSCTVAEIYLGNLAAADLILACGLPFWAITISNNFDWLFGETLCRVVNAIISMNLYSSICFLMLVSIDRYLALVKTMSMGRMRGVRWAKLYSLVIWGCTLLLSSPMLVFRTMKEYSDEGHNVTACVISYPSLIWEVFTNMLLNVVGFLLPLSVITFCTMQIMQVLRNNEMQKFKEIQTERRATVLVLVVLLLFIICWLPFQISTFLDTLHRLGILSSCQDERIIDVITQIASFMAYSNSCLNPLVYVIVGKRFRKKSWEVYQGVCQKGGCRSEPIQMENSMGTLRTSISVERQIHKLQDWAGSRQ

[4] = system: Rattus norvegicus; experiment: Reduction of exudates volume in rat reverse passive arthus model at 60 mg/kg, sc relative to control; type: functional; set-up: scale not given: the % may be the effect or the level left; details: route subcutaneous
Summary of the method: (§1)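 Reverse passive Arthus inflammation model in rats; drug given s.c. at 30, 60 or 90 mg/kg; exudate volume expressed relative to saline-treated animals and tested for statistical significance.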

[5] = Mean residence time in rat at 1 mg/kg, iv; type: ADME, organism-based; set-up: dose 1 mg/kg, route intravenous; details: in vivo
[6] = system: Rattus norvegicus; experiment: Reduction of exudates volume in rat carrageenan-induced pleurisy model at 90 mg/kg, sc relative to control; type: functional; set-up: scale not given: the % may be the effect or the level left; details: route subcutaneous
[7] = Clearance in rat at 10 mg/kg, sc; type: ADME, organism-based; set-up: dose 10 mg/kg, route subcutaneous; details: in vivo
[8] = Bioavailability in rat at 10 mg/kg, sc; type: ADME, organism-based; details: in vivo
[9] = Half life in rat at 1 mg/kg, iv; type: ADME, organism-based; set-up: dose 1 mg/kg, route intravenous; details: in vivo
[10] = AUC (0-inf) in rat at 1 mg/kg, iv; type: ADME, organism-based; set-up: time infinity, dose 1 mg/kg, route intravenous; details: plasma
[11] = AUC (0-t) in rat at 10 mg/kg, sc; type: ADME, organism-based; set-up: dose 10 mg/kg, route subcutaneous; details: plasma
[12] = system: Rattus norvegicus; experiment: Reduction of exudates volume in rat reverse passive arthus model at 30 mg/kg, sc relative to control; type: functional; set-up: scale not given: the % may be the effect or the level left; details: route subcutaneous; summary of the method: as §1
[13] = system: Plasma; experiment: Fraction unbound in rat plasma; type: ADME, cell-free
[14] = AUC (0-t) in rat at 1 mg/kg, iv; type: ADME, organism-based; set-up: dose 1 mg/kg, route intravenous; details: plasma
[15] = system: Rattus norvegicus; experiment: Reduction of exudates volume in rat reverse passive arthus model at 90 mg/kg, sc relative to control; type: functional; set-up: scale not given: the % may be the effect or the level left; details: route subcutaneous; summary of the method: as §1
[16] = Volume of distribution in rat at 1 mg/kg, iv; type: ADME, organism-based; set-up: dose 1 mg/kg, route intravenous; details: in vivo, read-out: Vss
[17] = Cmax in rat at 10 mg/kg, sc; type: ADME, organism-based; set-up: dose 10 mg/kg, route subcutaneous; details: in vivo
[18] = system: Rattus norvegicus; experiment: Relevant drug concentration for 5-6 hrs in rat at 90 mg/kg, sc; type: ADME, organism-based; set-up: dose 90 mg/kg, route subcutaneous; details: in vivo
[19] = AUC (0-inf) in rat at 10 mg/kg, sc; type: ADME, organism-based; set-up: time infinity, dose 10 mg/kg, route subcutaneous; details: plasma
[20] = Tmax in rat at 10 mg/kg, sc; type: ADME, organism-based; set-up: dose 10 mg/kg, route subcutaneous; details: in vivo
[21] = Half life in rat at 10 mg/kg, sc; type: ADME, organism-based; set-up: dose 10 mg/kg, route subcutaneous; details: in vivo
[22] = system: Rattus norvegicus; experiment: Reduction of edema formation in rat reverse passive arthus model at 3 mg/kg, po; type: ADME, organism-based; set-up: dose 3 mg/kg, route oral; details: in vivo

SMILES | IC50 [1] [nM] | Ki [2] [nM] | Ki [3] [nM] | further results
O=C(C[C@@H](NS(=O)(=O)c1ccc2ccccc2c1)c1ccccc1)NCCc1ccc(CN2CCCCC2)cc1 | 540 | – | – | –
C[C@@H](NC(=O)C[C@@H](NS(=O)(=O)c1ccc2ccccc2c1)c1ccccc1)c1ccc(CN2CCCCC2)cc1 | 302 | 17 | – | –
O=C(C[C@@H](NS(=O)(=O)c1ccc2ccccc2c1)c1ccccc1)NC1CCc2cc(CCN3CCCCC3)ccc2C1 (stereo partly drawn) | 325 | – | – | –
CN1c2cc(CN3CCCCC3)ccc2[C@@H](NC(=O)C[C@@H](NS(=O)(=O)c2ccc3ccccc3c2)c2ccccc2)CS1(=O)=O | 10.7 | 1.3 | 35000 | –
O=C(C[C@@H](NS(=O)(=O)c1ccc2ccccc2c1)c1ccccc1)N[C@H]1CCOc2cc(CN3CCCCC3)ccc21 | – | – | > 20000 | –
CN1c2cc(CN3CCCCC3)ccc2[C@H](NC(=O)C[C@@H](NS(=O)(=O)c2ccc3ccccc3c2)c2ccccc2)CS1(=O)=O | 14 | 15.8 | 16000 | –
O=C(C[C@@H](NS(=O)(=O)c1ccc2ccccc2c1)c1ccccc1)N[C@H]1CCc2cc(CN3CCCCC3)ccc21 | 183 | 241 | 13300 | –
O=C(C[C@@H](NS(=O)(=O)c1ccc2ccccc2c1)c1ccccc1)N[C@@H]1CCOc2cc(CN3CCCCC3)ccc21 | – | – | > 50000 | Activity [4]: 10%; MRT [5]: 1.5 h; Activity [6]: 22%; CL/F [7]: 79.6 mL/min/kg; bioavailability [8]: 106%; half-life [9]: 1.4 h; AUC(0-inf) [10]: 201 ng·h/mL; AUC(0-t) [11]: 1960 ng·h/mL; Activity [12]: 14%; Fu [13]: 0.032; AUC(0-t) [14]: 194 ng·h/mL; Activity [15]: 26%; Vd [16]: 7.43 L/kg; Cmax [17]: 825 ng/mL; concentration [18]: 125 nM; AUC(0-inf) [19]: 2090 ng·h/mL; Tmax [20]: 0.4 h; half-life [21]: 2.2 h
O=C(C[C@H](NS(=O)(=O)c1ccc2ccccc2c1)c1ccccc1)NCc1ccc(CN2CCCCC2)cc1 | > 4000 | – | – | –
O=C(C[C@@H](NS(=O)(=O)c1ccc2ccccc2c1)c1ccccc1)NCc1ccc(CN2CCCCC2)cc1 | 447 | 132 | – | –
O=C(C[C@@H](NS(=O)(=O)c1ccc2ccccc2c1)c1ccccc1)N[C@@H]1CCc2cc(CN3CCCCC3)ccc21 | 5.6 | 1.6 | 49200 | –
O=C(CC(NS(=O)(=O)c1ccc2ccccc2c1)c1ccccc1)NCc1ccc(CN2CCCCC2)cc1 (racemic) | 359 | 382 | 56000 | –
COc1ccc2c(c1)c(CC(=O)O)c(C)n2C(=O)c1ccc(Cl)cc1 [INDOMETHACIN] | – | – | – | Activity [22]: Not Active
